Active and inactive are the calls of the source. No cut-off for these calls is given here.
What follows are molecules tested on L1210 (assay: Cell cycle arrest in mouse L1210 cells by accumulation at G1 phase after 21 hrs by flow cytometry). Settings: not given.
Type: functional, cell-based
In the case of CC(=O)OC1CC(C)(C)Oc2cc3oc(=O)ccc3cc21 (racemic), the Activity is reported as “inactive”.
With CC1(C)CC(O)c2cc3ccc(=O)oc3cc2O1 (racemic) the Activity was “inactive”.
In the case of CC1(C)CC(O)c2c(ccc3ccc(=O)oc23)O1 (racemic), the Activity is reported as “inactive”.

These molecules were tested on L1210 (assay: Cytotoxicity against mouse L1210 cells after 48 hrs by […] assay). Settings: L1210, 48 h.
Type: functional, cell-based
Outline: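 L1210 cells grown in RPMI 1640 plus 10% fetal calf serum, 2 mM L-glutamine, penicillin/streptomycin, 10 mM HEPES (pH 7.4); exposed 48 h to nine serial drug dilutions in triplicate; microculture tetrazolium read-out; IC50 = concentration halving optical density versus untreated controls; mean of 2 independent experiments.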
Work on CC(=O)O[C@H]1c2c(ccc3ccc(=O)oc23)OC(C)(C)[C@H]1OC(C)=O (racemic) yielded an IC50 of over 100 µM.
Work on CC(=O)O[C@H]1c2c(ccc3ccc(=O)oc23)OC(C)(C)[C@@H]1Br (racemic) yielded an IC50 of 60.3 µM.
For CC1(C)Oc2cc3oc(=O)ccc3cc2[C@@H](O)[C@@H]1Br (racemic), the IC50 was over 100 µM.
CC(=O)O[C@@H]1c2cc3ccc(=O)oc3cc2OC(C)(C)[C@@H]1OC(C)=O (racemic) showed an IC50 of over 100 µM.
CC1(C)Oc2cc3oc(=O)ccc3cc2[C@@H](O)[C@H]1O (racemic) gave an IC50 of over 100 µM.
With CC(=O)OC1CC(C)(C)Oc2cc3oc(=O)ccc3cc21 (racemic) the IC50 was 5 µM.
CC1(C)CC(OC(=O)c2ccccc2)c2c(ccc3ccc(=O)oc23)O1 (racemic) was tested, and the IC50 was 30.9 µM.
Work on CC1(C)CC(OC(=O)c2ccccc2)c2cc3ccc(=O)oc3cc2O1 (racemic) yielded an IC50 of 90.1 µM.
CC1(C)CC(OC(=O)NCCCl)c2c(ccc3ccc(=O)oc23)O1 (racemic) was tested, and the IC50 was 67.2 µM.
CC1(C)Oc2ccc3ccc(=O)oc3c2[C@H](OC(=O)c2ccccc2)[C@H]1Br (racemic) was tested, and the IC50 was 10.3 µM.
Work on CC1(C)Oc2ccc3ccc(=O)oc3c2[C@H](O)[C@@H]1O (racemic) yielded an IC50 of over 100 µM.
With CC(=O)O[C@@H]1c2cc3ccc(=O)oc3cc2OC(C)(C)[C@H]1Br (racemic) the IC50 was over 100 µM.
In the case of CC1(C)CC(O)c2cc3ccc(=O)oc3cc2O1 (racemic), the IC50 is reported as 6.5 µM.
CC1(C)CC(O)c2c(ccc3ccc(=O)oc23)O1 (racemic) showed an IC50 of 0.9 µM.
For CC(=O)OC1CC(C)(C)Oc2ccc3ccc(=O)oc3c21 (racemic), the IC50 was 24.7 µM.
With CC1(C)Oc2ccc3ccc(=O)oc3c2[C@H](O)[C@H]1Br (racemic) the IC50 was over 100 µM.
Work on CC1(C)Oc2cc3oc(=O)ccc3cc2[C@@H](OC(=O)c2ccccc2)[C@@H]1Br (racemic) yielded an IC50 of 36.5 µM.

From ChEMBL document CHEMBL1150929, “Synthesis and cytotoxic activity of pyranocoumarins of the seselin and xanthyletin series” (J Nat Prod, 1998)
